Source: ChEMBL document CHEMBL1681660, “6-amino-4-(pyrimidin-4-yl)pyridones: novel glycogen synthase kinase-3β inhibitors” (Bioorg Med Chem Lett, 2011)

What was measured:
[1] = Ratio of drug level in brain to plasma in Sprague-Dawley rat at 5 mg/kg, sc after 1 hr; assay type: ADME, organism-based; set-up: dose 5 mg/kg, route subcutaneous; settings: brain and plasma, read-out: BPR
In short: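 Male Sprague–Dawley rats (n = 3 per time point) received 5 mg/kg subcutaneously. Plasma (cardiac puncture after CO2 euthanasia), brain and CSF were collected at 0.5, 1, 2 and 4 h. Drug levels were measured by LC/MS/MS. Ratio is taken from the average brain and plasma concentrations at 1 h.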

MDR = assay: Permeability from apical to basolateral side of MDCK cells over expressing MDR; settings: dog, MDCK-MDR1

Kp at 1 h [1]	Papp (apical to basal) (MDR) [×10⁻⁶ cm/s]	SMILES
1.86		COc1ccccc1[C@H]1CN(c2cc(-c3ccncn3)cc(=O)n2C)CCO1
0.96		Cn1c(N2CCC(O)(c3ccccc3)CC2)cc(-c2ccncn2)cc1=O
	13.9	Cc1cc(-c2cc(-c3ccccc3)nc(=O)[nH]2)ccc1O
0.35		COc1ccccc1CCNc1cc(-c2ccncn2)cc(=O)n1C
